Data from ChEMBL document CHEMBL1649383, “Mode of action of epoxyphomalins A and B and characterization of related metabolites from the marine-derived fungus Paraconiothyrium sp” (J Nat Prod, 2010).
Converted amounts (≈) assume the structure as drawn.

Legend:
HCT-116 [1] = experiment: Cytotoxicity against human HCT116 cells; assay type: functional, cell-based
Outline: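 Monolayer cell survival and proliferation assay, run within a panel of 36 human tumor cell lines; IC50 determined per cell line.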

[2] = Cytotoxicity against human LXFL 1121L cells; assay type: functional, cell-based
Outline: (§1)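 Monolayer cell survival and proliferation assay run across a panel of 36 human tumour cell lines; IC50 values determined.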

[3] = Cytotoxicity against human LXFL 529L cells; assay type: functional, cell-based; outline: as §1
[4] = Cytotoxicity against human OVXF 1619L cells; assay type: functional, cell-based
Outline: (§2)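 Monolayer cell survival and proliferation assay run across a panel of 36 human tumor cell lines, with IC50 determined from the resulting growth data.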

[5] = Cytotoxicity against human OVXF 899L cells; assay type: functional, cell-based; outline: as §2
[6] = Cytotoxicity against human PXF 1752L cells; assay type: functional, cell-based; outline: as §2
[7] = Cytotoxicity against human CNXF 498NL cells at 0.001 ug/ml relative to control; assay type: functional
SF-268 [8] = experiment: Cytotoxicity against human SF268 cells at 0.001 ug/ml relative to control; assay type: functional
HCT-116 [9] = experiment: Cytotoxicity against human HCT116 cells at 0.001 ug/ml relative to control; assay type: functional
HT-29 = experiment: Cytotoxicity against human HT-29 cells at 0.001 ug/ml relative to control; assay type: functional
[10] = Cytotoxicity against human HNXF 536L cells at 0.001 ug/ml relative to control; assay type: functional
[11] = Cytotoxicity against human LXFA 526L cells at 0.001 ug/ml relative to control; assay type: functional
MCF7 = experiment: Cytotoxicity against human MCF7 cells at 0.001 ug/ml relative to control; assay type: functional
CWR22R [12] = experiment: Cytotoxicity against human 22Rv1 cells at 0.001 ug/ml relative to control; assay type: functional
[13] = Cytotoxicity against human RXF 944L cells at 0.001 ug/ml relative to control; assay type: functional
[14] = Cytotoxicity against human GXF251L cells at 0.01 ug/ml relative to control; assay type: functional
[15] = Cytotoxicity against human LXFL 1121L cells at 0.01 ug/ml relative to control; assay type: functional
[16] = Cytotoxicity against human LXFA 526L cells at 0.01 ug/ml relative to control; assay type: functional
[17] = Cytotoxicity against human MEXF 394NL cells at 0.01 ug/ml relative to control; assay type: functional
LNCaP [18] = experiment: Cytotoxicity against human LNCAP cells at 0.01 ug/ml relative to control; assay type: functional
[19] = Cytotoxicity against human PXF 1752L cells at 0.01 ug/ml relative to control; assay type: functional
[20] = Cytotoxicity against human RXF 944L cells at 0.01 ug/ml relative to control; assay type: functional
HCT-116 [21] = experiment: Cytotoxicity against human HCT116 cells at 0.1 ug/ml relative to control; assay type: functional
[22] = Cytotoxicity against human LXFA 629L cells at 0.1 ug/ml relative to control; assay type: functional
NCI-H460 = experiment: Cytotoxicity against human H460 cells at 0.1 ug/ml relative to control; assay type: functional
[23] = Cytotoxicity against human MEXF 514L cells at 0.1 ug/ml relative to control; assay type: functional
[24] = Cytotoxicity against human OVXF 1619L cells at 0.1 ug/ml relative to control; assay type: functional
CWR22R [25] = experiment: Cytotoxicity against human 22Rv1 cells at 0.1 ug/ml relative to control; assay type: functional
DU-145 = experiment: Cytotoxicity against human DU145 cells at 0.1 ug/ml relative to control; assay type: functional
[26] = Cytotoxicity against human PC3M cells at 0.1 ug/ml relative to control; assay type: functional, PC-3M
[27] = Cytotoxicity against human UXF 1138L cells at 0.1 ug/ml relative to control; assay type: functional
SF-268 [28] = experiment: Cytotoxicity against human SF268 cells at 1 ug/ml relative to control; assay type: functional
[29] = Cytotoxicity against human LXFL 1121L cells at 1 ug/ml relative to control; assay type: functional
[30] = Cytotoxicity against human LXFA 289L cells at 1 ug/ml relative to control; assay type: functional
[31] = Cytotoxicity against human LXFA 629L cells at 1 ug/ml relative to control; assay type: functional
[32] = Cytotoxicity against human MAXF 401NL cells at 1 ug/ml relative to control; assay type: functional
[33] = Cytotoxicity against human MEXF 276L cells at 1 ug/ml relative to control; assay type: functional, MEXF276L
[34] = Cytotoxicity against human MEXF 514L cells at 1 ug/ml relative to control; assay type: functional
[35] = Cytotoxicity against human MEXF 520L cells at 1 ug/ml relative to control; assay type: functional
[36] = Cytotoxicity against human OVXF 899L cells at 1 ug/ml relative to control; assay type: functional
PANC-1 = experiment: Cytotoxicity against human PANC1 cells at 1 ug/ml relative to control; assay type: functional
CWR22R [37] = experiment: Cytotoxicity against human 22Rv1 cells at 1 ug/ml relative to control; assay type: functional
LNCaP [38] = experiment: Cytotoxicity against human LNCAP cells at 1 ug/ml relative to control; assay type: functional
[39] = Cytotoxicity against human PC3M cells at 1 ug/ml relative to control; assay type: functional, PC-3M
[40] = Cytotoxicity against human PXF 1752L cells at 1 ug/ml relative to control; assay type: functional
[41] = Cytotoxicity against human LXFA 526L cells at 10 ug/ml relative to control; assay type: functional
[42] = Cytotoxicity against human MAXF 401NL cells at 10 ug/ml relative to control; assay type: functional
[43] = Cytotoxicity against human MEXF 394NL cells at 10 ug/ml relative to control; assay type: functional
[44] = Cytotoxicity against human MEXF 462NL cells at 10 ug/ml relative to control; assay type: functional
OVCAR-3 = experiment: Cytotoxicity against human OVCAR3 cells at 10 ug/ml relative to control; assay type: functional
[45] = Cytotoxicity against human PC3M cells at 10 ug/ml relative to control; assay type: functional, PC-3M

## C=C1[C@@H](O)[C@H]2O[C@@]2(C[C@H]2C(C)=CC[C@H]3C(C)(C)CCC[C@]23C)[C@@H](O)[C@H]1O [EPOXYPHOLAMIN D]
HCT-116 [1]
  IC50: 7.7 µM
  IC70: 4.86 µg/mL (≈ 13.4 µM)
  IC90: 8.47 µg/mL (≈ 23.4 µM)
[2]
  IC50: 8.94 µM
  IC70: 5.35 µg/mL (≈ 14.8 µM)
  IC90: 8.82 µg/mL (≈ 24.3 µM)
[3]
  IC50: 8.58 µM
  IC70: 5.95 µg/mL (≈ 16.4 µM)
  IC90: 11.4 µg/mL (≈ 31.4 µM)
[4]
  IC50: 10.2 µM
  IC70: 6.09 µg/mL (≈ 16.8 µM)
  IC90: 10 µg/mL (≈ 27.6 µM)
[5]
  IC50: 8.19 µM
  IC70: 5.62 µg/mL (≈ 15.5 µM)
  IC90: 10.7 µg/mL (≈ 29.4 µM)
[6]
  IC50: 2.29 µM
  IC70: 3.05 µg/mL (≈ 8.42 µM)
  IC90: 12.3 µg/mL (≈ 34 µM)
[7]
  Activity: 102%
SF-268 [8]
  Activity: 106%
HCT-116 [9]
  Activity: 88%
HT-29
  Activity: 97%
[10]
  Activity: 79%
[11]
  Activity: 109%
MCF7
  Activity: 91%
CWR22R [12]
  Activity: 92%
[13]
  Activity: 150%
[14]
  Activity: 100%
[15]
  Activity: 135%
[16]
  Activity: 104%
[17]
  Activity: 85%
LNCaP [18]
  Activity: 111%
[19]
  Activity: 101%
[20]
  Activity: 138%
HCT-116 [21]
  Activity: 108%
[22]
  Activity: 81%
NCI-H460
  Activity: 91%
[23]
  Activity: 142%
[24]
  Activity: 81%
CWR22R [25]
  Activity: 90%
DU-145
  Activity: 88%
[26]
  Activity: 73%
[27]
  Activity: 99%
SF-268 [28]
  Activity: 117%
[29]
  Activity: 97%
[30]
  Activity: 102%
[31]
  Activity: 53%
[32]
  Activity: 48%
[33]
  Activity: 59%
[34]
  Activity: 115%
[35]
  Activity: 86%
[36]
  Activity: 84%
PANC-1
  Activity: 68%
CWR22R [37]
  Activity: 48%
LNCaP [38]
  Activity: 136%
[39]
  Activity: 18%
[40]
  Activity: 46%
[41]
  Activity: 19%
[42]
  Activity: 12%
[43]
  Activity: 6%
[44]
  Activity: 12%
OVCAR-3
  Activity: 13%
[45]
  Activity: 5%
